These results are taken from ChEMBL document CHEMBL2057114, “Non-nucleoside inhibitors of the measles virus RNA-dependent RNA polymerase: synthesis, structure-activity relationships, and pharmacokinetics” (J Med Chem, 2012).

In data set [1] the test system is Measles morbillivirus. Nature of the data set: Antiviral activity against Measles virus Alaska infected african green monkey Vero cells expressing human SLAM assessed as decrease in virus-induced cytopathic effect. It counts as functional, organism-based.
In data set [2] the test system is Measles morbillivirus. Kind of data set: Antiviral activity against Measles virus Alaska infected african green monkey Vero cells expressing human SLAM assessed as decrease in viral titer at EC50 of cytopathic inhibition. In kind it is functional, organism-based.
Data set [3] in a line: Solubility of the compound at pH 7.4 by nephelometric analysis. It counts as physicochemical. As to conditions: buffer. The gist of the method: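 Aqueous solubility was measured by nephelometry in buffer at pH 7.4.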
Another data set concerns Vero. Kind of data set: Cytotoxicity against african green monkey Vero cells after 24 hrs by MTT assay. It counts as cell-based. Conditions: chlorocebus sabaeus.
In another data set the test system is Caco-2. Nature of the data set: Efflux ratio of permeability in human Caco2 cells. In kind it is ADME, cell-based. The gist of the method:
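Caco-2 bidirectional permeability assay, with efflux ratio calculated from the two transport directions.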
On the technique in general: Caco-2 monolayers are a common model of the intestinal barrier.

Data set [4] can be described thus: Metabolic stability of the compound in human liver S9 fractions assessed as compound remaining after 1 hr. It counts as ADME, subcellular, S9 fraction. As to conditions: read-out: Stability. The gist of the method:
(§1)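 Compound incubated one hour in liver S9 fraction, with the percentage of parent compound remaining as the readout.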

The subject of data set [5] is Measles morbillivirus. Kind of data set: Inhibition of Measles virus RdRp expressed in baby hamster BSR-T7/5 cells by firefly luciferase mini replicon assay. It counts as cell-based. Summed up: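 BSR-T7/5 cells were transfected with plasmids encoding MeV L, N and P plus a firefly luciferase minigenome reporter, then incubated with a range of inhibitor concentrations or vehicle. Luciferase activity in cell lysates was read 36 h post-transfection relative to vehicle, and dose-response curves were built; three experiments.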

Data set [6] can be described thus: Metabolic stability of the compound in mouse liver S9 fractions assessed as compound remaining after 1 hr. It counts as ADME, subcellular, S9 fraction. Conditions: read-out: Stability. Summed up: as §1
For data set [7], the system named is Rattus norvegicus. Nature of the data set: Oral bioavailability in Sprague-Dawley rat at 10 mg/kg. In kind it is ADME, organism-based. Conditions: in vivo. The gist of the method: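 Rats were dosed 2 mg/kg i.v. and 10 mg/kg p.o., and oral bioavailability F was derived by comparing the two routes.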
Data set [8] in a line: Tmax in Sprague-Dawley rat at 10 mg/kg, po. In kind it is ADME, organism-based. Further details: dose 10 mg/kg, route oral. Conditions: in vivo. Summed up:
(§2)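 Oral gavage at 10 and 50 mg/kg to Sprague-Dawley rats, given as a suspension in PEG200/0.5% methylcellulose (10/90), n = 4 per group. Plasma concentration was followed over time, and PK parameters were estimated by non-compartmental analysis.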

A short description of data set [9]: Tmax in Sprague-Dawley rat at 50 mg/kg, po. Further details: dose 50 mg/kg, route oral. In kind it is ADME, organism-based. As to conditions: in vivo. The gist of the method:
as §2

A short description of data set [10]: Cmax in Sprague-Dawley rat at 10 mg/kg, po. In kind it is ADME, organism-based. Also noted: dose 10 mg/kg, route oral. As to conditions: in vivo. Summed up:
as §2

A short description of data set [11]: Cmax in Sprague-Dawley rat at 50 mg/kg, po. It counts as ADME, organism-based. As to conditions: in vivo. Further details: dose 50 mg/kg, route oral. The gist of the method: as §2
Data set [12] can be described thus: Half life in Sprague-Dawley rat at 10 mg/kg, po. In kind it is ADME, organism-based. Further details: dose 10 mg/kg, route oral. As to conditions: in vivo. Summed up: as §2
A short description of data set [13]: Half life in Sprague-Dawley rat at 50 mg/kg, po. Further details: dose 50 mg/kg, route oral. It counts as ADME, organism-based. Conditions: in vivo. Summed up: as §2
A short description of data set [14]: AUC (0 to t) in Sprague-Dawley rat at 10 mg/kg, po. Conditions: plasma. It counts as ADME, organism-based. Further details: dose 10 mg/kg, route oral. The gist of the method: as §2
A short description of data set [15]: AUC (0 to t) in Sprague-Dawley rat at 50 mg/kg, po. It counts as ADME, organism-based. Further details: dose 50 mg/kg, route oral. Conditions: plasma. The gist of the method:
as §2

Data set [16] in a line: AUC (0 to infinity) in Sprague-Dawley rat at 10 mg/kg, po. Further details: time infinity, dose 10 mg/kg, route oral. It counts as ADME, organism-based. Conditions: plasma. The gist of the method:
as §2

Data set [17] can be described thus: AUC (0 to infinity) in Sprague-Dawley rat at 50 mg/kg, po. It counts as ADME, organism-based. Further details: time infinity, dose 50 mg/kg, route oral. Conditions: plasma. Summed up: as §2
The test system of data set [18] is Rattus norvegicus. Kind of data set: Ratio of Cmax for ERDRP-00519 to Cmax for AS-136a in Sprague-Dawley rat at 10 to 50 mg/kg. It counts as ADME, organism-based. As to conditions: in vivo. Further details: dose 10-50 mg/kg.
In data set [19] the test system is Rattus norvegicus. Nature of the data set: Ratio of AUC for ERDRP-00519 to AUC for AS-136a in Sprague-Dawley rat at 10 to 50 mg/kg. It counts as ADME, organism-based. Also noted: dose 10-50 mg/kg. As to conditions: in vivo.

In brackets after ≈: the same amount, converted by molar mass.

With `Cn1nc(C(F)(F)F)cc1C(=O)Nc1ccc(S(=O)(=O)N2CCCC[C@H]2CCO)cc1`, the EC50 in the data set on Measles morbillivirus [1] turned out to be 3.1 µM.
Consider `Cn1nc(C(F)(F)F)cc1C(=O)Nc1ccc(S(=O)(=O)N2CCCCC2CCCO)cc1` (configuration not stated), for which the EC50 in the data set with Measles morbillivirus [1] was determined as 2.7 µM.
Take `Cn1nc(C(F)(F)F)cc1C(=O)Nc1ccc(S(=O)(=O)c2ccccc2)cc1`: the EC50 in the data set with Measles morbillivirus [1] worked out at 2.8 µM; in the data set on Measles morbillivirus [2], 0.09 µM. In data set [3], the solubility (kinetic) turned out to be 22 µg/mL (≈ 53.7 µM). Besides, in the data set on Vero, the CC50 was > 75 µM.
For `C=Cc1ccccc1S(=O)(=O)c1ccc(NC(=O)c2cc(C(F)(F)F)nn2C)cc1`, the EC50 in the data set with Measles morbillivirus [1] is > 50 µM.
Same read-out and setting: as for `Cn1nc(C(F)(F)F)cc1C(=O)Nc1ccc(S(=O)(=O)N2CCCCC2COCCO)cc1` (configuration not stated), the figure is 8.3 µM; as for `CCOC(=O)/C=C/C1CCCCN1S(=O)(=O)c1ccc(NC(=O)c2cc(C(F)(F)F)nn2C)cc1` (configuration not stated), 6.8 µM.
On to `Cn1nc(C(F)(F)F)cc1C(=O)Nc1ccc(S(=O)(=O)c2ccccc2CO)cc1`, for which, in the data set on Measles morbillivirus [1], the EC50 is 3.5 µM. Further, the kinetic solubility in data set [3] was 46 µg/mL (≈ 105 µM). Further, the CC50 in the data set on Vero is > 75 µM.
Consider `Cn1nc(C(F)(F)F)cc1C(=O)Nc1ccc(S(=O)(=O)c2ccccc2CN2CCOCC2)cc1`, for which, in the data set with Measles morbillivirus [1], the EC50 is > 75 µM.
Regarding `CCOC(=O)COCC1CCCCN1S(=O)(=O)c1ccc(NC(=O)c2cc(C(F)(F)F)nn2C)cc1` (configuration not stated), the EC50 in the data set with Measles morbillivirus [1] turned out to be 25 µM.
Still for that read-out and setting: as for `CCOC(=O)CCC1CCCCN1S(=O)(=O)c1ccc(NC(=O)c2cc(C(F)(F)F)nn2C)cc1` (configuration not stated), the figure is 6.7 µM.
`Cn1nc(C(F)(F)F)cc1C(=O)Nc1ccc(S(=O)(=O)N2CCCCC2)cc1`: the concentration for a half-maximal effect (EC50) with Measles morbillivirus [1] amounted to 2 µM. In addition, the kinetic solubility in data set [3] was < 15 µg/mL. For the same compound, the CC50 in the data set with Vero was > 75 µM. Besides, the Ratio in the data set with Caco-2 is given as 1.1. The values for the remaining at 1 h in data set [4] and in [6] were 69% and 79%, respectively. In the data set on Measles morbillivirus [5], the inhibition result is “Dose-dependent effect”.
As to `Cn1nc(C(F)(F)F)cc1C(=O)Nc1ccc(S(=O)(=O)N2CCCCC2/C=C/CO)cc1` (configuration not stated), the EC50 in the data set on Measles morbillivirus [1] is 3.7 µM.
As to `COCOCC1CCCCN1S(=O)(=O)c1ccc(NC(=O)c2cc(C(F)(F)F)nn2C)cc1` (configuration not stated), in the data set with Measles morbillivirus [1], the EC50 is 1.5 µM.
Same read-out and setting: as for `CN(C)CC1CCCCN1S(=O)(=O)c1ccc(NC(=O)c2cc(C(F)(F)F)nn2C)cc1` (configuration not stated), the figure is > 150 µM; as for `CC(=O)Oc1ccccc1S(=O)(=O)c1ccc(NC(=O)c2cc(C(F)(F)F)nn2C)cc1`, 4.5 µM; as for `Cn1nc(C(F)(F)F)cc1C(=O)Nc1ccc(S(=O)(=O)N2CCCCC2CN)cc1` (configuration not stated), 55 µM.
For the compound `Cn1nc(C(F)(F)F)cc1C(=O)Nc1ccc(S(=O)(=O)N2CCCCC2CCO)cc1` (configuration not stated), the EC50 in the data set with Measles morbillivirus [1] is 2.7 µM; with Measles morbillivirus [2], 0.1 µM. In [3], this compound returned a kinetic solubility of 62 µg/mL (≈ 135 µM). Also, the CC50 with Vero was > 75 µM.
For `COc1ccccc1S(=O)(=O)c1ccc(NC(=O)c2cc(C(F)(F)F)nn2C)cc1`, the half-maximal effective concentration (EC50) in the data set on Measles morbillivirus [1] was found to be 3.1 µM. Besides, in data set [3], the kinetic solubility was < 15 µg/mL. Besides, in the data set with Vero, the CC50 is > 75 µM.
As for `Cn1nc(C(F)(F)F)cc1C(=O)Nc1ccc(S(=O)(=O)c2ccccc2O)cc1`, in the data set with Measles morbillivirus [1], the EC50 worked out at 4.5 µM. This compound also yielded a solubility (kinetic) in data set [3] of 67 µg/mL (≈ 158 µM).
For the compound `Cn1nc(C(F)(F)F)cc1C(=O)Nc1ccc(S(=O)(=O)N2CCCC[C@H]2CCN2CCOCC2)cc1`, the EC50 in the data set with Measles morbillivirus [1] amounted to 2.5 µM; with Measles morbillivirus [2] it was 0.06 µM. For the same compound, in data set [3], the solubility (kinetic) was determined as 60 µg/mL (≈ 113 µM). The CC50 with Vero was > 75 µM. This compound also displayed a F in the data set on Rattus norvegicus [7] of 39%. The values for the Ratio with Caco-2, with Rattus norvegicus [18] and with Rattus norvegicus [19] were 2.6, 10 and 10, respectively. For the same compound, in [4], the remaining at 1 h came out at 24%. The Tmax in [8] is 1.1 h; in [9], 1.5 h. Besides, the values for the Cmax in data set [10] and in data set [11] were 195 ng/mL and 823 ng/mL, respectively. Also, the half-life is 2.2 h in data set [12] and 6.5 h in data set [13]. Also, the AUC(0-t) is 683 ng·h/mL in data set [14] and 3520 ng·h/mL in [15]. The AUC(0-inf) was determined as 818 ng·h/mL in [16] and 7860 ng·h/mL in data set [17]. Also, in the data set with Measles morbillivirus [5], the inhibition result was “Dose-dependent effect”.
Consider `Cn1nc(C(F)(F)F)cc1C(=O)Nc1ccc(S(=O)(=O)N2CCCCC2CO)cc1` (configuration not stated), for which the EC50 in the data set on Measles morbillivirus [1] was determined as 2.8 µM. Besides, the solubility (kinetic) in data set [3] is 61 µg/mL (≈ 137 µM). Besides, in the data set on Vero, the CC50 was > 75 µM.
Regarding `Cn1nc(C(F)(F)F)cc1C(=O)Nc1ccc(S(=O)(=O)N2CCCCC2CN=[N+]=[N-])cc1` (configuration not stated), the EC50 with Measles morbillivirus [1] turned out to be 1.5 µM.
Regarding `Cn1nc(C(F)(F)F)cc1C(=O)Nc1ccc(S(=O)(=O)N2CCCCC2CCN2CCOCC2)cc1` (configuration not stated), the EC50 in the data set on Measles morbillivirus [1] worked out at 4.6 µM. In [3], this compound yielded a kinetic solubility of 55 µg/mL (≈ 104 µM).
With `CC(=O)NCC1CCCCN1S(=O)(=O)c1ccc(NC(=O)c2cc(C(F)(F)F)nn2C)cc1` (configuration not stated), the EC50 in the data set on Measles morbillivirus [1] amounted to 14 µM.
For the compound `Cn1nc(C(F)(F)F)cc1C(=O)Nc1ccc(S(=O)(=O)N2CCCC[C@@H]2CCO)cc1`, the EC50 in the data set with Measles morbillivirus [1] worked out at 8.3 µM.
Consider `Cn1nc(C(F)(F)F)cc1C(=O)Nc1ccc(S(=O)(=O)N2CCCCC2CN2CCOCC2)cc1` (configuration not stated), for which the EC50 in the data set on Measles morbillivirus [1] stood at 9.3 µM.
In the case of `COCOCC1CCN(S(=O)(=O)c2ccc(NC(=O)c3cc(C(F)(F)F)nn3C)cc2)CC1`, the EC50 in the data set on Measles morbillivirus [1] amounted to 16 µM.
On the same count and under the same terms, next, `COCOCC1CCCN(S(=O)(=O)c2ccc(NC(=O)c3cc(C(F)(F)F)nn3C)cc2)C1` (configuration not stated): 3.8 µM.

The EC50 is the concentration at which the effect is half-maximal. What is called kinetic solubility is solubility judged after dilution from a stock solution rather than from solid. Broadly, the CC50 is the concentration at which the toxic effect on the cells reaches its halfway point. A word on the Tmax: it is the time from dosing to the highest level. As a reminder, the Cmax is the maximum level reached in the sampled fluid or tissue. As usually defined, the half-life is how long it takes for the measured level to halve. Broadly, the AUC(0-t) is exposure summed from dosing to a finite time, without extrapolation to infinity. The AUC(0-inf) is total exposure, with the tail of the curve extrapolated.
